Reference: ChEMBL document CHEMBL4622977, “A CNS-Targeting Prodrug Strategy for Nuclear Receptor Modulators” (J Med Chem, 2020)
Each block holds one molecule with its values, some of them ahead of it. Active and inactive are the calls of the source. No cut-off for these calls is given here.

Columns and labels:
[1] = AUC (0.5 to 6 hrs) in C57BL/6 mouse brain assessed as bexarotene level at 9.14 umol/kg, ip by LC-MS/MS analysis; type: ADME, organism-based; parameters: dose 9.14 umol/kg, time 0.5-6 hr, route intraperitoneal; conditions: in vivo, BLD = below limit of detection
How it was run: (§1)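 Male wild-type C57BL/6 mice (8−10 weeks, n=3 per time point) received parent drug or equimolar prodrug at […] i.p. in DMSO. Brain and serum were collected at 0.5, 2 and 6 h. Parent acid was quantified by LC-MS/MS against vehicle-tissue standard curves with d₆-sobetirome internal standard. AUC0.5–6 h was computed from the time course; mean ± SEM.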

[2] = AUC (0.5 to 6 hrs) in C57BL/6 mouse serum assessed as bexarotene level at 9.14 umol/kg, ip by LC-MS/MS analysis; type: ADME, organism-based; parameters: dose 9.14 umol/kg, time 0.5-6 hr, route intraperitoneal; conditions: in vivo; how it was run: as §1
[3] = Prodrug conversion in C57BL/6 mouse brain assessed as bexarotene level at 9.14 umol/kg, ip measured after 1 hr in presence of FAAH inhibitor PF-3845 by LC-MS/MS analysis; type: ADME, organism-based; conditions: in vivo
How it was run: (§2)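 Male C57BL/6 mice (n=3) received PF-3845 at 1 mg/kg i.p., then prodrug at […] i.p. 1 h later; comparators received prodrug alone. Vehicle was DMSO. Whole brain was taken 1 h after prodrug and homogenized in water with d₆-sobetirome internal standard. It was extracted with EtOAc/MeCN and parent acid was measured by LC-MS/MS; mean ± SEM, 2-tailed unpaired t test.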

[4] = Hepatotoxicity in C57BL/6 mouse assessed effect on Rarres2 gene expression at 9.14 umol/kg, ip administered once daily for 7 days by Trizol reagent based RT-qPCR analysis; conditions: in vivo, 168 h
Mus musculus = assay: In vivo agonist activity at RAR in C57BL/6 mouse assessed upregulation of Adam10 gene expression in brain at 9.14 umol/kg, ip administered once daily for 7 days by Trizol reagent based RT-qPCR analysis; type: functional, organism-based
How it was run: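 Male C57BL/6 mice (n=5) were dosed once daily for 7 days i.p. with parent drug at […], equimolar prodrug, or vehicle. The vehicle was 1:1:8 Kolliphor:NMP:water. Target gene expression was compared between groups per tissue by 2-tailed unpaired t test.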

[5] = AUC (0.5 to 6 hrs) in C57BL/6 mouse serum assessed as tazarotenic acid level at 9.14 umol/kg, ip by LC-MS/MS analysis; type: ADME, organism-based; parameters: time lower 0.5 hr, dose 9.14 umol/kg, time upper 6 hr, route intraperitoneal; conditions: in vivo; how it was run: as §1
[6] = Brain to serum concentration ratio, Kp of the compound in C57BL/6 mouse assessed as tazarotenic acid level at 9.14 umol/kg, ip by LC-MS/MS analysis; type: ADME, organism-based
How it was run: (§3)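 Brain-to-serum ratio Kp was calculated from brain and serum parent-drug AUC0.5–6 h (ng/g*h). These AUCs came from male C57BL/6 mice (n=3 per time point) given parent drug or equimolar prodrug at […] i.p. in DMSO, sampled at 0.5, 2 and 6 h. Parent acid was quantified by LC-MS/MS with d₆-sobetirome internal standard.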

[7] = AUC (0.5 to 6 hrs) in C57BL/6 mouse brain assessed as tazarotenic acid level at 9.14 umol/kg, ip by LC-MS/MS analysis; type: ADME, organism-based; parameters: time lower 0.5 hr, dose 9.14 umol/kg, time upper 6 hr, route intraperitoneal; conditions: in vivo; how it was run: as §1
[8] = Prodrug conversion in C57BL/6 mouse brain assessed as tazarotenic acid level at 9.14 umol/kg, ip measured after 1 hr in presence of FAAH inhibitor PF-3845 by LC-MS/MS analysis; type: ADME, organism-based; conditions: in vivo; how it was run: as §2
[9] = AUC (0.5 to 6 hrs) in C57BL/6 mouse serum assessed as [4-(4-hydroxy-3-iodophenoxy)-3,5-diiodophenyl]acetic acid level at 9.14 umol/kg, ip by LC-MS/MS analysis; type: ADME, organism-based; parameters: dose 9.14 umol/kg, time 0.5-6 hr, route intraperitoneal; conditions: in vivo; how it was run: as §1
[10] = Brain to serum concentration ratio, Kp of the compound in C57BL/6 mouse assessed as [4-(4-hydroxy-3-iodophenoxy)-3,5-diiodophenyl]acetic acid level at 9.14 umol/kg, ip by LC-MS/MS analysis; type: ADME, organism-based; how it was run: as §3
[11] = Prodrug conversion in C57BL/6 mouse brain assessed as [4-(4-hydroxy-3-iodophenoxy)-3,5-diiodophenyl]acetic acid level at 9.14 umol/kg, ip measured after 1 hr in presence of FAAH inhibitor PF-3845 by LC-MS/MS analysis; type: ADME, organism-based; conditions: in vivo; how it was run: as §2
[12] = AUC (0.5 to 6 hrs) in C57BL/6 mouse brain assessed as [4-(4-hydroxy-3-iodophenoxy)-3,5-diiodophenyl]acetic acid level at 9.14 umol/kg, ip by LC-MS/MS analysis; type: ADME, organism-based; parameters: dose 9.14 umol/kg, time upper 6 hr, time lower 0.5 hr, route intraperitoneal; conditions: in vivo; how it was run: as §1
[13] = mouse, in vivo, ip
[14] = AUC (0.5 to 6 hrs) in C57BL/6 mouse serum at 9.14 umol/kg, ip by LC-MS/MS analysis; type: ADME, organism-based; parameters: time upper 6 hr, dose 9.14 umol/kg, time lower 0.5 hr, route intraperitoneal; conditions: in vivo; how it was run: as §1
in vivo = conditions: C57BL/6, mouse, brain/serum, ip, 9.14 umol/kg
[15] = Brain to serum concentration ratio, Kp of the compound in C57BL/6 mouse assessed as GW7604 level at 9.14 umol/kg, ip by LC-MS/MS analysis; type: ADME, organism-based; how it was run: as §3
[16] = Prodrug conversion in C57BL/6 mouse brain assessed as GW7604 level at 9.14 umol/kg, ip measured after 1 hr in presence of FAAH inhibitor PF-3845 by LC-MS/MS analysis; type: ADME, organism-based; conditions: in vivo; how it was run: as §2
[17] = AUC (0.5 to 6 hrs) in C57BL/6 mouse serum assessed as GW7604 level at 9.14 umol/kg, ip by LC-MS/MS analysis; type: ADME, organism-based; parameters: time lower 0.5 hr, dose 9.14 umol/kg, time upper 6 hr, route intraperitoneal; conditions: in vivo; how it was run: as §1
[18] = AUC (0.5 to 6 hrs) in C57BL/6 mouse brain assessed as GW7604 level at 9.14 umol/kg, ip by LC-MS/MS analysis; type: ADME, organism-based; parameters: time 0.5-6 hr, dose 9.14 umol/kg, route intraperitoneal; conditions: in vivo; how it was run: as §1

SMILES: CNC(=O)c1ccc(C#Cc2ccc3c(c2)C(C)(C)CCS3)nc1
Activity [4]: Non-Toxic
Activity (Mus musculus): Active
AUC [5]: 51.34 ng·h/g
Kp [6]: 2.03
AUC [7]: 104 ng·h/g
Drug metabolism [8]: Metabolite_Notdetected

SMILES: CNC(=O)Cc1cc(I)c(Oc2ccc(O)c(I)c2)c(I)c1
AUC [9]: 4020 ng·h/g
Kp [10]: 0.039
Drug metabolism [11]: Metabolite_Detected
AUC [12]: 155.8 ng·h/g

SMILES: O=C(O)Cc1cccc(OCCCN(Cc2cccc(C(F)(F)F)c2Cl)CC(c2ccccc2)c2ccccc2)c1
AUC [13]: 1867 ng·h/g
AUC [14]: 8853 ng·h/g
Kp (in vivo): 0.21

SMILES: CCCc1c(OCCCSc2ccc(CC(=O)O)cc2Cl)ccc2c(C(F)(F)F)noc12
AUC [13]: 67.35 ng·h/g
AUC [14]: 2140 ng·h/g
Kp (in vivo): 0.03

Results, then the molecule that gave them:

AUC [1]: Bld
AUC [2]: 4.933 ng·h/g
Drug metabolism [3]: Metabolite_Notdetected
SMILES: C=C(c1ccc(C(=O)NC)cc1)c1cc2c(cc1C)C(C)(C)CCC2(C)C

Kp [15]: 1.01
Drug metabolism [16]: Metabolite_Notdetected
AUC [17]: 17.77 ng·h/g
AUC [18]: 18.03 ng·h/g
SMILES: CC/C(=C(\c1ccc(O)cc1)c1ccc(/C=C/C(=O)NC)cc1)c1ccccc1

AUC [13]: 5.5 ng·h/g
AUC [14]: 420.7 ng·h/g
Kp (in vivo): 0.013
SMILES: CC(C)(Oc1ccc(CCNC(=O)c2ccc(Cl)cc2)cc1)C(=O)O [BEZAFIBRATE]

AUC [13]: 41.8 ng·h/g
AUC [14]: 2330 ng·h/g
Kp (in vivo): 0.018
SMILES: Cc1cc(SCc2sc(-c3ccc(C(F)(F)F)cc3)nc2C)ccc1OCC(=O)O [GW501516]
